Reference: PubChem BioAssay
Values joined by “and” are separate entries in the source; they are usually repeats but may differ in a detail not shown here. Equal values may be shown once. Active and inactive are the calls of the source.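 Rule for the calls, unless noted: active = a full or partial loss of lipid-probe fluorescence in the fish gall bladder, intestine or both, judged by eye; inactive = no fluorescence loss, or compound toxic to the fish.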

target: Alpha-2C adrenergic receptor (Homo sapiens) (UniProt P18825); assay: modulators of alpha2C/GIRK thallium flux, primary screen, cell-based, HEK293 alpha2C/GIRK1/2 (AID 624;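 active = fluorescence slope after compound addition differing from the mean of all screened samples at 99.7% confidence, in either direction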;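 note: slope of fluorescence ratio to pre-addition baseline per second over 15 to 24 s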); conditions: thallium flux BTC fluorescence, at 10 µM, actives lie on both sides
Sequence (P18825 whole entry, looked up): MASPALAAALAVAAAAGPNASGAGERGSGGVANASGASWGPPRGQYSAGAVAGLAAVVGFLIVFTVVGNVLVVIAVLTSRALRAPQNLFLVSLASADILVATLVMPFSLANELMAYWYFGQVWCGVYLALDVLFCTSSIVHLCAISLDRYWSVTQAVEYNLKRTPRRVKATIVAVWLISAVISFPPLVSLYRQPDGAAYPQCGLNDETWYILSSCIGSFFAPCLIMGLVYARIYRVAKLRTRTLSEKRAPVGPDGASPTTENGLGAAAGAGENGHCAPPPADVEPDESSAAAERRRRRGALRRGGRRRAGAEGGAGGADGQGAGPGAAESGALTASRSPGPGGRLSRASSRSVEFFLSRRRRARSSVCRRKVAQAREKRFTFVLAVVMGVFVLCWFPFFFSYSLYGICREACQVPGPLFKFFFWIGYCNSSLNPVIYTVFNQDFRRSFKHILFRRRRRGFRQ

SMILES | slope
O=C1CC[C@@]2(O)[C@H]3Cc4ccc(O)c5c4[C@@]2(CCN3CC2CC2)[C@H]1O5 | 0.0048 (inactive)
CCCC(C)(COC(N)=O)COC(=O)NC(C)C (stereo unspecified) | 0.0053 (inactive)
COc1ccc(Cc2nccc3cc(OC)c(OC)cc23)cc1OC | 0.00447 (inactive)
C[N+]1(C)[C@@H]2CC[C@H]1CC(OC(=O)C(CO)c1ccccc1)C2 (stereo partly specified) | 0.005 (inactive) and 0.00423 (inactive)
c1ccc2c(c1)OCC(C1=NCCN1)O2 (stereo unspecified) | 0.0054 (inactive)
O=C(COc1ccc2ccccc2c1)N1CCN(C2CCN(Cc3ccccc3)CC2)CC1 | 0.00353 (inactive)
C[C@]12CCC(=O)C=C1CC[C@@H]1[C@@H]2CC[C@]2(C)C(=O)CC[C@@H]12 | 0.00365 (inactive)
CN(C)[C@@H]1C(=O)C(C(N)=O)=C(O)[C@@]2(O)C(=O)C3=C(O)c4c(O)cccc4[C@@](C)(O)[C@H]3[C@H](O)[C@@H]12 | 0.00569 (inactive)
O=c1[nH]c2ccccc2n1CCCN1CCC(n2c(=O)[nH]c3cc(Cl)ccc32)CC1 | 0.00301 (inactive)

target: Muscarinic acetylcholine receptor M4 (Homo sapiens) (UniProt P08173); assay: compounds altering M4/GIRK thallium flux, either direction, primary screen, M4 allosteric agonist project, cell-based, HEK293 M4/GIRK, BTC-AM (AID 625;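 active = fluorescence slope after compound addition differing from the mean of all tested samples at 99.7% confidence, mostly higher but some lower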;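 note: thallium influx through GIRK channels coupled to M4 in HEK293 cells with BTC-AM dye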); conditions: at 10 µM, actives lie on both sides
How it was run: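 System: HEK293 cells with M4 receptor and GIRK channels | Incubation: Cells overnight at 37 °C, BTC-AM loading 1 h, reads 2 min total | Technique: Kinetic BTC-AM fluorescence sampled at 1 Hz, 10 s pre-addition baseline | Measure: Post-addition slope, 15–24 s, of baseline-normalized fluorescence | Control set: Carbachol positive, DMSO negative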

Chain of Muscarinic acetylcholine receptor M4 (Homo sapiens) (P08173 whole entry, looked up): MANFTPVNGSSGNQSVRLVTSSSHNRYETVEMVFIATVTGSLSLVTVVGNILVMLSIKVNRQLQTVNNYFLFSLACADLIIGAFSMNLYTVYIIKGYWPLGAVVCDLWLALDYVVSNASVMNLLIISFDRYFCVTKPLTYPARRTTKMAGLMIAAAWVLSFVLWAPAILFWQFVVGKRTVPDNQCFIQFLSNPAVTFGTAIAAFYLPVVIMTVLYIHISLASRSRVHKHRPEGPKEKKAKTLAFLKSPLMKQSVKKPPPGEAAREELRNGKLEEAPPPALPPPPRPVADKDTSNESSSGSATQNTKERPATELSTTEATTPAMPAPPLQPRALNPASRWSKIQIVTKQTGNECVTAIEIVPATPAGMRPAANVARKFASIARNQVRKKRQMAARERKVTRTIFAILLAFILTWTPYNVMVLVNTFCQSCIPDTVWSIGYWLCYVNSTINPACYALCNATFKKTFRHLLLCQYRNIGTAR

SMILES | fluorescence slope
COc1ccc2c(c1)c(C(=O)O)c(C)n2CC(C)C | 0.00491 (inactive)
O=P(c1ccccc1)(c1ccccc1)N1CCCCC1 | 0.00417 (inactive)
CC(=O)CC(C)(C)n1c[n+](C)nn1 | 0.00569 (inactive)
Cn1c(O)c(C(=O)c2ccccc2Cl)c(=O)n(C)c1=O | 0.00543 (inactive)

tested on: not listed separately; assay: inhibitors of larval lipid processing in zebrafish, primary screen, whole organism, PED6 fluorescence, gall bladder and intestine (AID 686); conditions: Zebrafish larvae PED6 lipid processing, fluorescence scoring;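 note: larvae 5 to 7 days old with five fish per well; signal comes from phospholipase A2 cleavage of quenched PED6 carried via bile; overnight exposure to compound and PED6 before scoring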
How it was run: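 Test system – live zebrafish larvae aged 5-7 days, whole organism · Buffer or medium – E3 fish medium · Reagent – quenched phospholipase substrate PED6, 100 nM final, ingested by larvae · Doses – 20 µM single dose · Incubation – overnight compound and PED6 incubation · Technique – visual fluorescence microscopy scoring of gall bladder, gut · Read-out basis – visual per-well fluorescence inhibition score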

SMILES | outcome
O=C1CC[C@@]2(O)[C@H]3Cc4ccc(O)c5c4[C@@]2(CCN3CC2CC2)[C@H]1O5 | inactive
CCCC(C)(COC(N)=O)COC(=O)NC(C)C (stereo unspecified) | inactive
COc1ccc(Cc2nccc3cc(OC)c(OC)cc23)cc1OC | inactive; toxic
C[N+]1(C)[C@@H]2CC[C@H]1CC(OC(=O)C(CO)c1ccccc1)C2 (stereo partly specified) | inactive
COc1ccc2c(c1)c(C(=O)O)c(C)n2CC(C)C | inactive
O=P(c1ccccc1)(c1ccccc1)N1CCCCC1 | inactive
CC[C@@H]1C(=O)OC[C@@H]1Cc1cncn1C | inactive [screened at 20 µM (by protocol)]
c1ccc2c(c1)OCC(C1=NCCN1)O2 (stereo unspecified) | inactive
O=C(COc1ccc2ccccc2c1)N1CCN(C2CCN(Cc3ccccc3)CC2)CC1 | inactive
CC(=O)CC(C)(C)n1c[n+](C)nn1 | inactive
C[C@]12CCC(=O)C=C1CC[C@@H]1[C@@H]2CC[C@]2(C)C(=O)CC[C@@H]12 | inactive
CN(C)[C@@H]1C(=O)C(C(N)=O)=C(O)[C@@]2(O)C(=O)C3=C(O)c4c(O)cccc4[C@@](C)(O)[C@H]3[C@H](O)[C@@H]12 | inactive
Cn1c(O)c(C(=O)c2ccccc2Cl)c(=O)n(C)c1=O | inactive
